Assay results as given in ChEMBL document CHEMBL1772997 (J Med Chem, 2011).
Calls of active or inactive are those of the source. The rule behind the calls is not given here.

What was measured:
[1] = biological target: T1, Melatonin receptor type 1B (Homo sapiens, UniProt P49286); assay: Displacement of [125I]-2-iodomelatonin from human MT2 receptor expressed on CHO cells microscintillation counting; format: cell-based
T1 sequence (P49286 whole entry): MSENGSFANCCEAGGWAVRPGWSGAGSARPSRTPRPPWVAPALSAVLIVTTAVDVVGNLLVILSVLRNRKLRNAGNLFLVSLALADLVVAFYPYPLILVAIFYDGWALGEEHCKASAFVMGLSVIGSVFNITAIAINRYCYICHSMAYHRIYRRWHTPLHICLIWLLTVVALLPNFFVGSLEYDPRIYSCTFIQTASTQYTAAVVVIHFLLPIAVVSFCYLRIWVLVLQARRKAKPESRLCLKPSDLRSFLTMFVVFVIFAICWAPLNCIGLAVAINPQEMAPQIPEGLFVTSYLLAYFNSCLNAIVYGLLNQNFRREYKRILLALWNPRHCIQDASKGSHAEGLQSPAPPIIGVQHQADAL

[2] = biological target: T2, Melatonin receptor type 1A (Homo sapiens, UniProt P48039); assay: Displacement of [125I]-2-iodomelatonin from human MT1 receptor expressed on CHO cells by microscintillation counting; format: cell-based
T2 sequence (P48039 whole entry): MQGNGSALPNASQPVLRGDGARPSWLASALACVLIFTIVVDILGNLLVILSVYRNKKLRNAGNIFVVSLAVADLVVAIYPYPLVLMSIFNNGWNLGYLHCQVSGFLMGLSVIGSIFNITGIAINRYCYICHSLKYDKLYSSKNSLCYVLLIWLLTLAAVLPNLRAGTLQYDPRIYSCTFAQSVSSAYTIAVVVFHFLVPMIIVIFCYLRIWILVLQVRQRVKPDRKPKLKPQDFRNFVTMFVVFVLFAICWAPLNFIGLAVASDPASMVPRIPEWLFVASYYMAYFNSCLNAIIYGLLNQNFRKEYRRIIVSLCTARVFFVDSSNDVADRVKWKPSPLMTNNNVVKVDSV

Homo sapiens = organism: Homo sapiens; assay: Selectivity ratio, ratio of Ki for human MT1 receptor over Ki for human MT2 receptor
[3] = biological target: T3, Melatonin receptor type 1B (Homo sapiens) (UniProt P49286); assay: Ratio of compound Ki to melatonin Ki for human MT2 receptor expressed on CHO cells by radioligand displacement assay; format: cell-based
T3 sequence (whole entry): T1 sequence (P49286 whole entry)
Summary of the method: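 Membranes from CHO cells stably expressing human MT1 or MT2, in 50 mM Tris-HCl pH 7.7. Incubated with 2-[¹²⁵I]iodomelatonin, 40 pM for MT1 or 80 pM for MT2, 150 min at 25 °C. […] IC50 by three-parameter fit, Ki by Cheng–Prusoff using Kd 33.9 pM for MT1 and 72.6 pM for MT2.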

[4] = biological target: T2, Melatonin receptor type 1A; assay: Agonist activity at human MT1 receptor expressed in CHO cells assessed as inhibition of forskolin-induced cAMP accumulation after 30 mins by EnVision Multilabel Plate Readers; format: functional, cell-based
[5] = biological target: T3, Melatonin receptor type 1B (Homo sapiens); assay: Agonist activity at human MT2 receptor expressed in CHO cells assessed as inhibition of forskolin-induced cAMP accumulation after 30 mins by EnVision Multilabel Plate Readers relative to control; format: functional, cell-based
Summary of the method: (§1)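 Stable CHO line expressing human MT2, suspended in modified HBSS with 5 mM HEPES pH 7.4, 0.1% BSA, 100 μM IBMX and 100 μM Ro20-1724; 6 × 10⁴ cells/well. Compound added, then forskolin (final 2 μM), 30 min at room temperature; AlphaScreen cAMP read after 12 h in dark.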

[6] = biological target: T1, Melatonin receptor type 1B; assay: Agonist activity at human MT2 receptor expressed in CHO cells assessed as inhibition of forskolin-induced cAMP accumulation after 30 mins by EnVision Multilabel Plate Readers; format: functional, cell-based
Mus musculus [7] = assay: Chronobiotic activity in ICR mouse assessed as reentrainment for 8 hrs advance of dark phase at 30 mg/kg, ip administered 1 hr before dark period once daily for 3 days by running-wheel activity assay; format: functional, organism-based; parameters: dose 30 mg/kg
Summary of the method: (§2)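 Male ICR mice (6 weeks old), housed individually with running wheels under 12/12 light/dark, habituated at least 2 weeks; dark phase then advanced 8 h and kept 14 days. Dosed ip once daily 1 h before dark from shift day, suspended in 0.5% methylcellulose saline, 10 mL/kg. Days to reentrainment: onset advanced >7 h for ≥3 consecutive days, else scored 14 days.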

Mus musculus [8] = assay: Chronobiotic activity in ICR mouse assessed as reentrainment for 8 hrs advance of dark phase at 3 mg/kg, ip administered 1 hr before dark period once daily for 3 days by running-wheel activity assay; format: functional, organism-based; parameters: dose 3 mg/kg; summary of the method: as §2
[9] = biological target: T3, Melatonin receptor type 1B (Homo sapiens); assay: Partial agonist activity at human MT2 receptor expressed in CHO cells assessed as inhibition of forskolin-induced cAMP accumulation after 30 mins by EnVision Multilabel Plate Readers relative to control; format: functional, cell-based; summary of the method: as §1

Ki [1]	Ki [2]	Ratio Ki (Homo sapiens)	Ratio Ki [3]	EC50 [4]	Emax [5]	EC50 [6]	Emax [9]	Compound	Activity (Mus musculus [7])	Activity (Mus musculus [8])
0.0096 nM	0.0065 nM	0.68						CC(=O)NCCC1=C(c2ccoc2)Cc2ccc3c(c21)CCO3		
0.02 nM	1.1 nM	53						COc1ccccc1C1=C(CCNC(C)=O)c2c(ccc3c2CCO3)C1		
0.035 nM	0.11 nM	3.2						CC(C)C1=C(CCNC(=O)C2CC2)c2c(ccc3c2CCO3)C1		
0.034 nM	0.069 nM	2.1						CC(=O)NCCC1=C(c2cccnc2)Cc2ccc3c(c21)CCO3		
0.084 nM	1.1 nM	13						CCNC(=O)NCCC1=C(C(C)C)Cc2ccc3c(c21)CCO3		
0.77 nM	1.4 nM	1.8						CC(=O)NCCC1=C(c2ccc(C(C)(C)C)cc2)Cc2ccc3c(c21)CCO3		
0.0067 nM	0.88 nM	132						CC(=O)NCCC1=C(Cc2ccsc2)Cc2ccc3c(c21)CCO3		
0.012 nM	9.2 nM	799	18	4.47 nM	99%	1.32 nM		CC(=O)NCCC1=C(CC2CCCCC2)Cc2ccc3c(c21)CCO3	Active	Active
0.0085 nM	2.7 nM	316		0.513 nM	61.7%			CC(=O)NCCC1=C(Cc2ccccc2)Cc2ccc3c(c21)CCO3		
0.009 nM	0.057 nM	6.3						COc1cccc(C2=C(CCNC(C)=O)c3c(ccc4c3CCO4)C2)c1		
0.018 nM	0.024 nM	1.3						CC(=O)NCCC1=C(C(C)C)Cc2ccc3c(c21)CCO3		
0.011 nM	0.013 nM	1.3						CCC(=O)NCCC1=C(C(C)C)Cc2ccc3c(c21)CCO3		
0.011 nM	13 nM	1200	19	3.02 nM			72.8%	CC(=O)NCCC1=C(c2cccc(C(C)C)c2)Cc2ccc3c(c21)CCO3		
0.014 nM	0.0087 nM	0.61						CC(=O)NCCC1=C(Br)Cc2ccc3c(c21)CCO3		
0.022 nM	0.045 nM	2.1	10					CC(=O)NCCC1=CCc2ccc3c(c21)CCO3		
0.34 nM	> 100 nM	> 292						CC(=O)NCCC1=C(c2ccccc2OC(C)C)Cc2ccc3c(c21)CCO3		
0.01 nM	0.032 nM	3.1						CC(C)C1=C(CCNC(=O)C(F)(F)F)c2c(ccc3c2CCO3)C1		
0.006 nM	1.3 nM	220						CC(=O)NCCC1=C(c2csc3ccccc23)Cc2ccc3c(c21)CCO3		
0.037 nM	3 nM	81						COc1ccc(C2=C(CCNC(C)=O)c3c(ccc4c3CCO4)C2)cc1		
